Experimental data: ChEMBL document CHEMBL4196066, “Design and synthesis of furyl/thineyl pyrroloquinolones based on natural alkaloid perlolyrine, lead to the discovery of potent and selective PDE5 inhibitors” (Eur J Med Chem, 2018)

Legend:
[1] = Cmax in Wistar rat at 2 mg/kg, iv; type: ADME, organism-based; design: dose 2 mg/kg, route intravenous; details: in vivo
[2] = Cmax in Wistar rat at 15 mg/kg, po; type: ADME, organism-based; design: dose 15 mg/kg, route oral; details: in vivo
[3] = Volume of distribution at steady state in Wistar rat at 2 mg/kg, iv; type: ADME, organism-based; details: in vivo, read-out: Vdss
Homo sapiens [4] = species: Homo sapiens; assay: Selectivity ratio of IC50 for N-terminal GST-tagged full length recombinant human PDE6C to IC50 for N-terminal GST-tagged full length recombinant human PDE5A1 catalytic domain
[5] = biological target: Cone cGMP-specific 3',5'-cyclic phosphodiesterase subunit alpha' (Homo sapiens, UniProt P51160); assay: Inhibition of N-terminal GST-tagged full length recombinant human PDE6C expressed in Baculovirus infected Sf9 insect cells using […] as substrate after 1 hr by fluorescence polarization assay
Chain of Cone cGMP-specific 3',5'-cyclic phosphodiesterase subunit alpha' (P51160 whole entry, the tested form may be a part): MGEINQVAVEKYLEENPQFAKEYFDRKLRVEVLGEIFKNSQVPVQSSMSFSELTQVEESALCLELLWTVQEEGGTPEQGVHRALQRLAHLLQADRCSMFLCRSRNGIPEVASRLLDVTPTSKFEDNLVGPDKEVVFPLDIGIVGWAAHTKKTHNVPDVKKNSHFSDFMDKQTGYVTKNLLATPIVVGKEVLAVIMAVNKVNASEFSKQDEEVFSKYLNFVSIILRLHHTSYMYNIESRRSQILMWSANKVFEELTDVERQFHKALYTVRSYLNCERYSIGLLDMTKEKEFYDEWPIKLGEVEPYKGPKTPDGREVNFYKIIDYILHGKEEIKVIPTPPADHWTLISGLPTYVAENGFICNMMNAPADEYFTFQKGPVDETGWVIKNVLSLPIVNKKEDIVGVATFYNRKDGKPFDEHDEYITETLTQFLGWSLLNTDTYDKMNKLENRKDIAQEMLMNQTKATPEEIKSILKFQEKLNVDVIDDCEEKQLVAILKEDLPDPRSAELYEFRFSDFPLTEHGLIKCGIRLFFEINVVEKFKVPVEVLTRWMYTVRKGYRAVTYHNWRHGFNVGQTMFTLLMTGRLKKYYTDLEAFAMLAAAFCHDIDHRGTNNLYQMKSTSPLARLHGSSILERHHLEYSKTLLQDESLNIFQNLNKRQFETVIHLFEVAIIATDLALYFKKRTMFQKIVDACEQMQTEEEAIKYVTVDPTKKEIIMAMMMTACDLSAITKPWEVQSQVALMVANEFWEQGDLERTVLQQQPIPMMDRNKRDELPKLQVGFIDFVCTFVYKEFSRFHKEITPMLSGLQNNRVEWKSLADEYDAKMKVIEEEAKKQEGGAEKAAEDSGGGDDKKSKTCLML

[6] = biological target: cGMP-dependent 3',5'-cyclic phosphodiesterase (Homo sapiens) (UniProt O00408); assay: Inhibition of N-terminal FLAG-tagged human PDE2A1 (2 to 941 residues) expressed in Baculovirus infected Sf9 insect cells at 6 uM using FAM-cAMP as substrate after 1 hr by fluorescence polarization assay relative to control
Chain of cGMP-dependent 3',5'-cyclic phosphodiesterase (Homo sapiens) (O00408 whole entry, the tested form may be a part): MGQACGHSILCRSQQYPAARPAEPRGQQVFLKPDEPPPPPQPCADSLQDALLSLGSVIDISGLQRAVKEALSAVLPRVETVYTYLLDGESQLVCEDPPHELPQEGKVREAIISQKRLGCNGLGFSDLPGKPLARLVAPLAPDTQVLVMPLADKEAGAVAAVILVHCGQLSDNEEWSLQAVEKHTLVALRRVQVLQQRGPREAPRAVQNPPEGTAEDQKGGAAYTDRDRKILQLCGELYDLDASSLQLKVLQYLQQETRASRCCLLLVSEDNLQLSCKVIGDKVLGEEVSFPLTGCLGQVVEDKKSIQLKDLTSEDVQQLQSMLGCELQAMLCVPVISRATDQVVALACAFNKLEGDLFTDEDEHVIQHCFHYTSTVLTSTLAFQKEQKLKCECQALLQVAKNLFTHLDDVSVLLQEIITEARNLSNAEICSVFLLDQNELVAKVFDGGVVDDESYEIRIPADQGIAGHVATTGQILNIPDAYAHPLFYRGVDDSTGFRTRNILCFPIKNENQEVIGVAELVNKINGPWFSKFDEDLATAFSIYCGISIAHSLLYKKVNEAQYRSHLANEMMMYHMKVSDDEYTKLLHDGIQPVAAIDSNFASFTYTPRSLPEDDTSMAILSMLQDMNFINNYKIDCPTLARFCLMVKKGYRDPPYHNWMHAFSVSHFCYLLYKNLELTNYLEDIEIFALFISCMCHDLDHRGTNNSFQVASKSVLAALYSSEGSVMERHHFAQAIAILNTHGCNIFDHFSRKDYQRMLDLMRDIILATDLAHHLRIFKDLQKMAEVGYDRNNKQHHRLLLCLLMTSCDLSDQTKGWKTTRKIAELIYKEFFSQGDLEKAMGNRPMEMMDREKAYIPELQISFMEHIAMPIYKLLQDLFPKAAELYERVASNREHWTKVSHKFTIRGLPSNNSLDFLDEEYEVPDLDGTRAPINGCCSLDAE

[7] = AUC (0 to 24 hrs) in Wistar rat at 2 mg/kg, iv; type: ADME, organism-based; design: time < 24 hr, dose 2 mg/kg, route intravenous; details: in vivo
[8] = Clearance in Wistar rat at 15 mg/kg, po; type: ADME, organism-based; details: in vivo
Homo sapiens [9] = species: Homo sapiens; assay: Selectivity ratio of IC50 for N-terminal FLAG-tagged human PDE2A1 (2 to 941 residues) to IC50 for N-terminal GST-tagged full length recombinant human PDE5A1 catalytic domain
Thoracic aorta = assay: Vasorelaxant activity in norepinephrine-pretreated New Zealand rabbit thoracic aorta assessed as increase in aortic relaxation at 1 uM measured after 15 mins relative to control; type: functional, Oryctolagus cuniculus; design: scale not given: the % may be the effect or the level left
Procedure, shortened: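 Thoracic aortic rings from New Zealand white rabbits were held in Krebs buffer at 2 g resting tension (0%) and equilibrated 2 h. Rings were contracted to maximum with 1 µM norepinephrine (100%). Compounds were added cumulatively at 15 min intervals, with tension recorded 15 min after each dose. Relaxation % = (max − recorded)/(max − 2 g) × 100; n = 1–2 rings.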

[10] = MRT in Wistar rat at 2 mg/kg, iv; type: ADME, organism-based; details: in vivo
Homo sapiens [11] = species: Homo sapiens; assay: Selectivity ratio of IC50 for N-terminal GST-tagged recombinant human PDE3B (592 end residues) to IC50 for N-terminal GST-tagged full length recombinant human PDE5A1 catalytic domain
Oryctolagus cuniculus = assay: Vasorelaxant activity in iv dosed New Zealand rabbit assessed as induction of ICP change in response to electrically pelvic nerve stimulation administered as bolus dose; type: functional
[12] = Clearance in Wistar rat at 2 mg/kg, iv; type: ADME, organism-based; details: in vivo
[13] = biological target: Dual specificity calcium/calmodulin-dependent 3',5'-cyclic nucleotide phosphodiesterase 1A (Homo sapiens) (UniProt P54750); assay: Inhibition of N-terminal GST-tagged full length recombinant human PDE1A expressed in Baculovirus infected Sf9 insect cells at 6 uM using FAM-cAMP as substrate after 1 hr by fluorescence polarization assay relative to control
Chain of Dual specificity calcium/calmodulin-dependent 3',5'-cyclic nucleotide phosphodiesterase 1A (Homo sapiens) (P54750 whole entry, the tested form may be a part): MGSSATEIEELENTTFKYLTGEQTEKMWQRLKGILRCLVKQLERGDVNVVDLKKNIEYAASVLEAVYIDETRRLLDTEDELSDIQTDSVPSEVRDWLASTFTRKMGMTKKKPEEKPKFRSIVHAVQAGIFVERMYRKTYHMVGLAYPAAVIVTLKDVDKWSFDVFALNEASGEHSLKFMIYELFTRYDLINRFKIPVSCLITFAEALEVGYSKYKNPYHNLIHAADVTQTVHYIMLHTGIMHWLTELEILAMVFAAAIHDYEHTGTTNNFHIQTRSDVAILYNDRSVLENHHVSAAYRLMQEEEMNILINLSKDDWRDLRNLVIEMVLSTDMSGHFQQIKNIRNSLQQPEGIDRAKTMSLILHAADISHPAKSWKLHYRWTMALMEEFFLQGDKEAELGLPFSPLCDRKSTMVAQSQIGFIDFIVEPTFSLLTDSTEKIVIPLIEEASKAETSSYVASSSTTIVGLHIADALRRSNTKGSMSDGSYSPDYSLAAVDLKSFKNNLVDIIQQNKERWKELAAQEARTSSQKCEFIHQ

[14] = biological target: cGMP-specific 3',5'-cyclic phosphodiesterase (Homo sapiens, UniProt O76074); assay: Inhibition of N-terminal GST-tagged full length recombinant human PDE5A1 catalytic domain expressed in Baculovirus infected Sf9 insect cells using FAM-cGMP as substrate after 1 hr by fluorescence polarization assay
[15] = biological target: 3',5'-cyclic-AMP phosphodiesterase 4A (Homo sapiens) (UniProt P27815); assay: Inhibition of N-terminal GST-tagged full length recombinant human PDE4A1A expressed in Baculovirus infected Sf9 insect cells at 1 uM using FAM-cAMP as substrate after 1 hr by fluorescence polarization assay relative to control
Chain of 3',5'-cyclic-AMP phosphodiesterase 4A (Homo sapiens) (P27815 whole entry): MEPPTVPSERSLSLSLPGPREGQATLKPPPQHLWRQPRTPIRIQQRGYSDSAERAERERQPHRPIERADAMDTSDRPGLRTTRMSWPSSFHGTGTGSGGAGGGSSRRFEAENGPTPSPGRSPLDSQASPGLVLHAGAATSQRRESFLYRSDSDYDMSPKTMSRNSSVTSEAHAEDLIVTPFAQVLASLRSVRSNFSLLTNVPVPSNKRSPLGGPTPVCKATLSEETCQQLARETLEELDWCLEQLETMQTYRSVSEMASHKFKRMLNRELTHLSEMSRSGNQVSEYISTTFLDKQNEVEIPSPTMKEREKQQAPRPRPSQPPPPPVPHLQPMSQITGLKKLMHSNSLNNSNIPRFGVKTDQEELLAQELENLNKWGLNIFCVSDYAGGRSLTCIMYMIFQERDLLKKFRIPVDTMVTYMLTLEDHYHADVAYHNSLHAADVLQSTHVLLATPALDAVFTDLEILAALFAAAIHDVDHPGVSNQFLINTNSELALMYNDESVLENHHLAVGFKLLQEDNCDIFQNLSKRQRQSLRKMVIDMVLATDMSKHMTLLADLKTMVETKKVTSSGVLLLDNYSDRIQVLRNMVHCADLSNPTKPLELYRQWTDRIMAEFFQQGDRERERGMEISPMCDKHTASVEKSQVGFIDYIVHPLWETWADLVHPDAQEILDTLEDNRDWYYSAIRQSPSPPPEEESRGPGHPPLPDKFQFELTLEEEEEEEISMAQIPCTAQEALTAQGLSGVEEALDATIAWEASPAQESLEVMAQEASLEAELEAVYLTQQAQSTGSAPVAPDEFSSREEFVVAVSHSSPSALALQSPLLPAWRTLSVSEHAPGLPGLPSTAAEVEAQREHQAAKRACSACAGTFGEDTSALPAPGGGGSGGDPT

[16] = Tmax in Wistar rat at 15 mg/kg, po; type: ADME, organism-based; details: in vivo
Homo sapiens [17] = species: Homo sapiens; assay: Selectivity ratio of IC50 for N-terminal GST-tagged full length recombinant human PDE11A to IC50 for N-terminal GST-tagged full length recombinant human PDE5A1 catalytic domain
[18] = biological target: cGMP-inhibited 3',5'-cyclic phosphodiesterase 3B (Homo sapiens) (UniProt Q13370); assay: Inhibition of N-terminal GST-tagged recombinant human PDE3B (592 end residues) expressed in Baculovirus infected Sf9 insect cells at 6 uM using FAM-cAMP as substrate after 1 hr by fluorescence polarization assay relative to control
Chain of cGMP-inhibited 3',5'-cyclic phosphodiesterase 3B (Homo sapiens) (Q13370 whole entry, looked up): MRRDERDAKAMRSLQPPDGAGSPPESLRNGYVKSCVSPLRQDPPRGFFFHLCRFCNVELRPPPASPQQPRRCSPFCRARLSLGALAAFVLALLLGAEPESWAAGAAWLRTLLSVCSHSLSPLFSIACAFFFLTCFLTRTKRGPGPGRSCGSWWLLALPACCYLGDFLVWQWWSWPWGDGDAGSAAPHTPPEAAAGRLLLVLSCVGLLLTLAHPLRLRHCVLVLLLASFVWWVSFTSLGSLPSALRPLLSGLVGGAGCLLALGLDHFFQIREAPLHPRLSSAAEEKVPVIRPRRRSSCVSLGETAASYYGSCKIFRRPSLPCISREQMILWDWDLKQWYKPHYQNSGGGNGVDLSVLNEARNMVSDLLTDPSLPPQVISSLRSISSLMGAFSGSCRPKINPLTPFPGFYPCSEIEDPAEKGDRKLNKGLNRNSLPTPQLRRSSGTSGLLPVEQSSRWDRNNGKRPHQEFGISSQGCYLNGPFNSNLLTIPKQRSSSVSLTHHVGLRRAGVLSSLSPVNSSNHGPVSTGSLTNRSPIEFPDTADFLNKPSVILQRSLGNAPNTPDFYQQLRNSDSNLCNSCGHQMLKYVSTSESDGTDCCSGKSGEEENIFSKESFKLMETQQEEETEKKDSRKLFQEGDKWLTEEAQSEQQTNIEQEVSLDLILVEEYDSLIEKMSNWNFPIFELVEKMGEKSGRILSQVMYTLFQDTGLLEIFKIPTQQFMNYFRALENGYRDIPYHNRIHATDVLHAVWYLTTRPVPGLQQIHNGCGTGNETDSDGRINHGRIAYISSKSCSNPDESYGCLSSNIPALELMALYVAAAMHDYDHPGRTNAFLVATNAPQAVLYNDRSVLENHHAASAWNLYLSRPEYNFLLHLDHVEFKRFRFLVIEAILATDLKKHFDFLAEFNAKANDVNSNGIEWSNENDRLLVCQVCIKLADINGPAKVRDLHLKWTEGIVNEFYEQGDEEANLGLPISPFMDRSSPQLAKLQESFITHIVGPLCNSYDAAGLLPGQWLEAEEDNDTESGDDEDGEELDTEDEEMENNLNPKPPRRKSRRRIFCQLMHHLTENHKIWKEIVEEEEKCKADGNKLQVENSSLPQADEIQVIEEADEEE

[19] = Oral bioavailability in Wistar rat at 15 mg/kg; type: ADME, organism-based; details: in vivo
[20] = (§1) AUC (0 to infinity) in Wistar rat at 15 mg/kg, po; type: ADME, organism-based; design: dose 15 mg/kg, route oral, time infinity; details: Wistar, in vivo
Procedure, shortened: (§2)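 Male Wistar rats (228−249 g) fasted 12 h, dosed orally in 0.5% methylcellulose. Blood drawn at 0, 0.5, 1, 1.5, 2, 4, 6, 12 and 24 h; plasma separated by centrifugation at 4 °C, stored at −80 °C, drug measured by LC–MS/MS, and PK parameters computed from the concentration–time data.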

[21] = Half life in Wistar rat at 2 mg/kg, iv; type: ADME, organism-based; details: in vivo
[22] = AUC (0 to infinity) in Wistar rat at 2 mg/kg, iv; type: ADME, organism-based; design: dose 2 mg/kg, route intravenous, time infinity; details: in vivo
Homo sapiens [23] = species: Homo sapiens; assay: Selectivity ratio of IC50 for N-terminal GST-tagged full length recombinant human PDE1A to IC50 for N-terminal GST-tagged full length recombinant human PDE5A1 catalytic domain
[24] = MRT in Wistar rat at 15 mg/kg, po; type: ADME, organism-based; details: in vivo
Rattus norvegicus [25] = assay: Volume of distribution at steady state in Wistar rat at 15 mg/kg, po; type: ADME, organism-based; details: in vivo
[26] = biological target: Dual 3',5'-cyclic-AMP and -GMP phosphodiesterase 11A (Homo sapiens, UniProt Q9HCR9); assay: Inhibition of N-terminal GST-tagged full length recombinant human PDE11A expressed in Baculovirus infected Sf9 insect cells using FAM-cAMP as substrate after 1 hr by fluorescence polarization assay
[27] = Half life in Wistar rat at 15 mg/kg, po; type: ADME, organism-based; details: in vivo
[28] = AUC (0 to 24 hrs) in Wistar rat at 15 mg/kg, po; type: ADME, organism-based; design: time < 24 hr, dose 15 mg/kg, route oral; details: in vivo; procedure, shortened: as §2
Homo sapiens [29] = species: Homo sapiens; assay: Selectivity ratio of IC50 for N-terminal GST-tagged full length recombinant human PDE4A1A to IC50 for N-terminal GST-tagged full length recombinant human PDE5A1 catalytic domain
[30] = Tmax in Wistar rat at 2 mg/kg, iv; type: ADME, organism-based; details: in vivo
[31] = biological target: cGMP-dependent 3',5'-cyclic phosphodiesterase (Homo sapiens) (UniProt O00408); assay: Inhibition of N-terminal FLAG-tagged human PDE2A1 (2 to 941 residues) expressed in Baculovirus infected Sf9 insect cells at 250 uM using FAM-cAMP as substrate after 1 hr by fluorescence polarization assay relative to control
[32] = biological target: cGMP-dependent 3',5'-cyclic phosphodiesterase (Homo sapiens) (UniProt O00408); assay: Inhibition of N-terminal FLAG-tagged human PDE2A1 (2 to 941 residues) expressed in Baculovirus infected Sf9 insect cells at 8 uM using FAM-cAMP as substrate after 1 hr by fluorescence polarization assay relative to control
[33] = biological target: Dual specificity calcium/calmodulin-dependent 3',5'-cyclic nucleotide phosphodiesterase 1A (Homo sapiens) (UniProt P54750); assay: Inhibition of N-terminal GST-tagged full length recombinant human PDE1A expressed in Baculovirus infected Sf9 insect cells at 8 uM using FAM-cAMP as substrate after 1 hr by fluorescence polarization assay relative to control
[34] = biological target: cGMP-inhibited 3',5'-cyclic phosphodiesterase 3B (Homo sapiens) (UniProt Q13370); assay: Inhibition of N-terminal GST-tagged recombinant human PDE3B (592 end residues) expressed in Baculovirus infected Sf9 insect cells at 8 uM using FAM-cAMP as substrate after 1 hr by fluorescence polarization assay relative to control
[35] = biological target: 3',5'-cyclic-AMP phosphodiesterase 4A (Homo sapiens) (UniProt P27815); assay: Inhibition of N-terminal GST-tagged full length recombinant human PDE4A1A expressed in Baculovirus infected Sf9 insect cells at 1.5 uM using FAM-cAMP as substrate after 1 hr by fluorescence polarization assay relative to control
Rattus norvegicus [36] = assay: as §1; type: ADME, organism-based; design: dose 15 mg/kg, route oral, time infinity; details: in vivo; procedure, shortened: as §2

SMILES	Cmax [1]	Cmax [2]	Vd [3]	Ratio IC50 (Homo sapiens [4])	IC50 [5]	AUC(0-t) at 24 h [7]	Ratio IC50 (Homo sapiens [9])	Activity (Thoracic aorta)	MRT [10]	Ratio IC50 (Homo sapiens [11])	ED50 (Oryctolagus cuniculus)	clearance [12]	IC50 [14]	Tmax [16]	Ratio IC50 (Homo sapiens [17])	bioavailability [19]	half-life [21]	AUC(0-inf) [22]	Ratio IC50 (Homo sapiens [23])	MRT [24]	further results
CCc1ccc([C@@H]2c3[nH]c4ccccc4c(=O)c3CN2c2ncc(-c3ccccn3)cn2)o1	89.2 ng/mL	46.9 ng/mL	124 L/kg	3.9	1.5 nM	67.9 ng·h/mL	> 10000	>90%	3.1 h	> 10000	0.0242 mg/kg	533 mL/min/kg	0.39 nM	1.3 h	13.1	66.3%	2.9 h	69.3 ng·h/mL	> 10000	9.4 h	inhibition [6]: 49%; CL/F [8]: 550 mL/min/kg; inhibition [13]: 6%; inhibition [15]: 18%; inhibition [18]: 9.5%; AUC(0-inf) [20]: 344 ng·h/mL; Vdss (Rattus norvegicus [25]): 420.9 L/kg; IC50 [26]: 5.1 nM; half-life [27]: 7.8 h; AUC(0-t) at 24 h [28]: 312 ng·h/mL; Ratio IC50 (Homo sapiens [29]): > 2500; Tmax [30]: 6 min
CCc1ccc([C@@H]2c3[nH]c4ccccc4c(=O)c3CN2c2ncc(-c3ccccn3)cn2)s1	308 ng/mL	27.5 ng/mL	72.7 L/kg	2.5	1.2 nM	121 ng·h/mL	> 10000	>90%	2.9 h	> 10000	0.0217 mg/kg	287 mL/min/kg	0.52 nM	2.8 h	5.2	24.7%	1.9 h	125 ng·h/mL	> 10000	6.7 h	inhibition [31]: 81%; inhibition [32]: 39%; inhibition [33]: 9.5%; inhibition [34]: 7%; inhibition [35]: 10%; AUC (Rattus norvegicus [36]): 231.9 ng·h/mL; Vdss (Rattus norvegicus [25]): 181.3 L/kg; IC50 [26]: 2.7 nM; half-life [27]: 4.3 h; AUC(0-t) at 24 h [28]: 225 ng·h/mL; Ratio IC50 (Homo sapiens [29]): > 2500; Tmax [30]: 6 min
